High-throughput results as filed in PubChem BioAssay.
TAAR1 antag: antagonists of human TAAR1; Q96RJ0; CHO RD-HGA16 TAAR1, Fluo-8 calcium fluorescence, antagonist; inhibition, % at 3 µM; 360,000 tested, 1.5% active; AID 624466;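 active means inhibition above a per-plate cutoff, the mean inhibition of test compounds on that plate plus 3 SD, cut at about 49% in these data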;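 further: 0% = DMSO plus EC80 beta-PEA response and 100% = DMSO alone without agonist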
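Test system: RD-HGA16 CHO cells with stable hTAAR1 and Gα16 / Probe or stimulus: EC80 β-phenethylamine stimulus / Times: seeding 17-24 h prior, 75-min 37 °C, 30-min RT dye loading / Detection: Fluo-8 calcium-sensitive fluorescence / Read-out basis: % inhibition scaled between DMSO and EC80 PEA controls / Repeats: singlicate, one well per test compound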
MPTP inh: inhibitors of mitochondrial permeability transition pore; 360,000 tested, 1.4% active; inhibition, % at 10 µM; isolated mouse mitochondria, Ca2+ swelling absorbance, 30 min;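 active means inhibition of 50% or more, scaled per plate between neutral and stimulator controls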;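 further: 0% = DMSO wells given calcium and 100% = 1 mM EGTA wells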
DAGLB inhibitor: diacylglycerol lipase beta (human) inhibition; 340,000 tested, 0.059% active; HEK293T DAGLB membrane lysate, EnzChek fluorogenic substrate; Q8NCG7; inhibition, % at 5.17 µM; AID 504411; in the data active means inhibition above about 34%;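 further: 0% = enzyme with vehicle and 100% = wells lacking enzyme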
Target sequence (Q8NCG7 whole entry, looked up): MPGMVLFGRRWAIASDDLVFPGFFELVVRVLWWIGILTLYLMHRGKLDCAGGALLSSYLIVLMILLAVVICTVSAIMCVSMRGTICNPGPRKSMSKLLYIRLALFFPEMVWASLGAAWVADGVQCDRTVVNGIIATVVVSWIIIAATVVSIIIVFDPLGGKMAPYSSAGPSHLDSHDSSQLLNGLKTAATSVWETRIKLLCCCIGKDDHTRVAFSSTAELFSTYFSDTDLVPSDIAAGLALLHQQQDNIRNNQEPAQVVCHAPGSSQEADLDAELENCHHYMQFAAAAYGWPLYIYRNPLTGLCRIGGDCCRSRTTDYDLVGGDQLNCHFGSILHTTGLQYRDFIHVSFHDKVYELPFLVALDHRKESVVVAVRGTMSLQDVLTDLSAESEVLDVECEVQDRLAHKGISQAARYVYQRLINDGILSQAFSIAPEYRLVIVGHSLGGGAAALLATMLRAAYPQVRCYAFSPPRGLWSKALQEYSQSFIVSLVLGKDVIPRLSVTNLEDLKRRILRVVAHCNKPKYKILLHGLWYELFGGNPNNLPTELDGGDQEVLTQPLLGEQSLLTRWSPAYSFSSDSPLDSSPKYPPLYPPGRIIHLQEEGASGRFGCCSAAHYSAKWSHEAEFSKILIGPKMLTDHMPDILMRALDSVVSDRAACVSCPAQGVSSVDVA
GPR7 antagonist: antagonists of human GPR7 (neuropeptides B/W receptor 1) | AID 1861 | GPR7-expressing cells, fluorescence antagonist assay | 290,000 tested, 1.1% active | P48145 | inhibition, % at 4.4 µM; in the data active means inhibition above about 16%, passing the limit was not always enough;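 further: cells stimulated with the agonist NPW; 0% = agonist with vehicle and 100% = vehicle without agonist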
TAAR1 agonist: agonists of human TAAR1. Q96RJ0. CHO RD-HGA16 TAAR1, Fluo-8 calcium fluorescence; vehicle wells 0%, saturating PEA agonist 100%. activation, % at 3 µM. 360,000 tested, 0.99% active;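 active means activation above the mean activation of all test compounds in the run plus 3 SD, cut at about 38% in these data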
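Test system: RD-HGA16 (CHO) cells co-expressing Gα16 and hTAAR1 | Doses: Single dose, 3 µM | Schedule: 17-24 h seeding, 75 min 37 °C dye, 30 min RT | Evaluation: % activation from peak over basal fluorescence ratio, DMSO-to-PEA scaled | Technique: Kinetic Fluo-8 calcium fluorescence | Benchmarks: Low control DMSO, high control PEA (EC100)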
nonsel antag count: counter-screen for TAAR1 antagonists: nonselective antagonists | shares compounds with TAAR1 antag | 2,400 tested, 77% active | counterscreen cell line, calcium fluorescence, antagonist mode | inhibition, % at 3 µM; in the data active means inhibition above about 22%;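 further: CHO-Ga16 host cells stimulated with ATP at an EC80 level; 0% = agonist EC80 plus vehicle and 100% = vehicle without agonist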
TAAR1 antag conf: human TAAR1 antagonism, confirmed | shares compounds with TAAR1 antag | TAAR1-expressing cells, fluorescence antagonist read-out | inhibition, % at 3 µM | 2,400 tested, 40% active; in the data active means inhibition above about 49%;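 further: CHO-Ga16 host cells challenged with agonist PEA near its EC80; 0% = agonist at EC80 plus vehicle and 100% = vehicle with no agonist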
Ga16 nonsel ag: nonselective Ga16 agonism, counter-screen | 2,400 tested, 18% active | AID 651953 | activation, % at 3 µM | Ga16-expressing cells, calcium fluorescence, agonist counterscreen | shares compounds with TAAR1 antag; in the data active means activation above about 12%;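 further: 0% = vehicle wells and 100% = saturating stimulus response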
TAAR1 ag count: activates human TAAR1 in antagonist counter-screen | 2,400 tested, 2% active | AID 651955 | hTAAR1 cell line, fluorescence activation, agonist mode | activation, % at 3 µM | shares compounds with TAAR1 antag; in the data active means activation above about 37%;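 further: CHO cells stably expressing TAAR1 with calcium dye readout; 0% = DMSO vehicle and 100% = full agonist response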
Starred values were filed as active, the others as inactive; . = no result shown. Rows were chosen to be rich in hits. Some 4% of all compounds tested hit in one or more screens of this group.

SMILES | TAAR1 antag | MPTP inh | DAGLB inhibitor | GPR7 antagonist | TAAR1 agonist | nonsel antag count | TAAR1 antag conf | Ga16 nonsel ag | TAAR1 ag count
Cc1nn(Cc2noc(C(=O)NCC3CCCO3)n2)c(C)c1Br (centres undefined) | 2 | 0 | -1 | -16 | 0 | . | . | . | .
Cc1[nH]c2ccccc2c1C(=O)COC(=O)Cn1c(C(F)(F)F)nc2ccccc21 | 64* | 3 | -3 | 2 | 15 | 37* | 54* | 13* | 24
Cc1ccc(C(=O)NC(=S)Nc2cc(C(F)(F)F)ccc2Cl)cc1 | 22 | 0 | -7 | -3 | 7 | . | . | . | .
CCOC(=O)c1ccc(NC(=S)NC(=O)C2CCCC2)cc1 | 7 | 1 | -12 | -9 | 0 | . | . | . | .
COc1ccc(-c2cc(C(=O)Nc3c(C)n(C)n(-c4ccccc4)c3=O)c3ccccc3n2)c(OC)c1 | 53* | 0 | 0 | -5 | 8 | 26* | 37 | 7 | 11
CC(C)C(=O)Nc1nc2ccc(S(C)(=O)=O)cc2s1 | -6 | 1 | 0 | -4 | 6 | . | . | . | .
Cc1cc(NC(=O)Cc2cn(C)c3ccccc23)ccc1Nc1cccnc1 | -6 | . | . | . | 0 | . | . | . | .
COc1cc(CNC(=O)Nc2nnc([C@H]3C[C@H](O)[C@@H](CO)O3)s2)cc(OC)c1OC | -19 | -1 | . | . | 3 | . | . | . | .
O=C(CCc1c[nH]c2ccccc12)Nc1ccc(Nc2cccnc2)c(Br)c1 | 71* | . | . | . | 7 | 31* | 39 | 7 | 8
Cc1ccc(C(=O)N/C(=C/c2ccc(-c3ccc([N+](=O)[O-])cc3)o2)C(=O)NCCCN(C)C)cc1 | -27 | -4 | -1 | . | 0 | . | . | . | .
Cc1ccc(F)cc1C(=O)N1CCCCC1c1cc(C(=O)Nc2ccc(F)c(Cl)c2)no1 (centres undefined) | 10 | 0 | . | . | 1 | . | . | . | .
O=C(CSc1ccccn1)Nc1cccc(NC(=O)CSc2ccccn2)n1 | 60* | -2 | -3 | -6 | 31 | 34* | 46 | 14* | 12
O=C(NCc1ccccc1)C1=C[C@@H](c2coc3ccccc3c2=O)C[C@@H](OCc2ccc(CO)cc2)O1 | 52* | 0 | 5 | -12 | 14 | 18 | 21 | 2 | -2
COc1ccc(-c2cc(C(=O)N(C)CC(=O)Nc3cccc(F)c3)c3ccccc3n2)cc1OC | 76* | 4 | -3 | . | 15 | 44* | 61* | 11 | 8
CC(=O)c1cc2cccc(OC3(C)CCN(Cc4ccc5ccccc5c4)C3)c2o1 (centres undefined) | -7 | 1 | . | . | 1 | . | . | . | .
CCOc1ccc(OCCCC(=O)N2CCN(S(=O)(=O)c3ccccc3C#N)CC2)cc1 | 60* | 1 | -3 | . | 25 | 18 | 34 | 10 | 9
CN(CC(=O)Nc1ccc(Cl)c(C(F)(F)F)c1)C(=O)c1cc(-c2ccncc2)nc2ccccc12 | 50* | 1 | 0 | . | 9 | 33* | 53* | 10 | 10
O=C(C1=C[C@@H](c2ccc(C(F)(F)F)cc2)C[C@@H](OCc2ccc(CO)cc2)O1)N1CCN(Cc2ccc3c(c2)OCO3)CC1 | 55* | -1 | -3 | -17 | 10 | 32* | 34 | 4 | 4
Cc1cc(NC(=O)c2ccc(Cl)cc2)c(C)cc1O | 4 | 0 | -1 | -4 | -1 | . | . | . | .
Cc1csc(N2CCN(c3cc4nc(-c5ccncc5)[nH]c4cc3Cl)CC2)n1 | 58* | 0 | 4 | 3 | 16 | 30* | 39 | 10 | 9
COc1cccc(OC)c1C(=O)OCC(=O)NCCNC(=O)COC(=O)c1c(OC)cccc1OC | -14 | -1 | -4 | . | 0 | . | . | . | .
CN(Cc1cnn(-c2ccccc2)c1)C(=O)c1cccc(S(=O)(=O)N(C)c2ccccc2)c1 | 63* | 8 | -3 | . | 3 | 35* | 42 | 9 | 4
O=C(Nc1cccc(-c2csc(Nc3ccccc3)n2)c1)c1cc([N+](=O)[O-])cc(C(F)(F)F)c1 | 55* | 7 | -7 | -7 | 1 | 15 | 29 | 2 | 2
O=C(Nc1ccccc1OC(=O)c1ccc(Cl)cc1)c1ccc(Cl)cc1 | 54* | 3 | -1 | -4 | 0 | -2 | 53* | 1 | 9
